# Screening data (PubChem BioAssay)
# Cneo AK release: Cryptococcus neoformans lysis via adenylate kinase release; C. neoformans lysis, adenylate kinase release luminescence, 4 h; normalised: neutral wells 0, clomiphene wells 100; 0.2% of 360,000 active; lysis activity, % at 15 µM;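 active = mean lysis activity across replicates of at least 80%, whatever share of replicates individually reach that level; inactive = mean lysis activity below 80%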
#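 Assay system: C. neoformans cells. Amount: yeast cell density of 5 × 10^6 cells/mL. Technique: AK luminescence. Buffer or medium: YPD. Times: static 4 h at 37 °C with compound, 1 h detection. Dosing: single-point compound dose. Read-out: lysis from increased AK signal.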
# PglD DTNB: inhibitors of Campylobacter jejuni PglD acetyltransferase; AID 602405; purified PglD enzyme, DTNB colorimetric CoA detection; 0.098% of 360,000 active; inhibition, % at 12.5 µM; in the data active = inhibition above about 16%, passing the limit was not always enough
# Ecoli rRNA inh: inhibitors of bacterial rRNA selective over humanized ribosomes. AID 720706. GFP signal change (wild-type ribosome), % (test concentration not listed). 1.6% of 350,000 active. E. coli WT GFP vs humanized-ribosome RFP mutants, fluorescence, 24 h; hits give low values; DMSO median 0, no signal -100;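 active = significant combined selectivity score with lowered wild-type GFP, culture density cut under 30%, mutant RFP and density less affected; inactive = any of these conditions unmet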
# Mot1-301 SUMO: inhibitors of SUMOylation pathway: yeast Mot1-301 growth rescue; growth rescue, % at 18.8 µM; 1% of 320,000 active; S. cerevisiae Mot1-301 growth rescue, ATP luminescence, 38.5C; percent above DMSO median, 100 means doubled;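 active = every valid replicate shows activation above 250% relative to neutral control wells; inactive = the rest, any valid replicate at or below 250%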;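 note: OY570 slx delta 5 strain wells were the positive control but not used for scaling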
# Yeast superoxide: caloric restriction mimetics inhibiting age-related superoxide in yeast | S. cerevisiae aged cells, superoxide DHE fluorescence; hits give low values | 0.18% of 330,000 active | AID 2690 | superoxide response (% of plate mean), % at 10 µM;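 active = superoxide response under a set limit, about three screen SD below normal, cut at about 65% in these data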;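 note: yeast aged for seven days with compound at 30 °C before DHE staining; 100% = average MFI of all compound-treated wells on the plate with controls excluded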
# Numbers without * were called inactive; . = not tested or not shown. Only some compounds are listed: those with a hit (about 2.2% of all), similar ones and a draw of the others.
SMILES,Cneo AK release,PglD DTNB,Ecoli rRNA inh,Mot1-301 SUMO,Yeast superoxide
CCN(CC)CCCNC(=O)C1CCC(CNS(=O)(=O)c2c(C)cc(C)cc2C)CC1 (stereo not given),-1,2,5,19,94
COC(=O)[C@H]1[C@H]2C[C@@H]3c4[nH]c5cc(OC)ccc5c4CCN3C[C@H]2C[C@@H](OC(=O)c2cc(OC)c(OC)c(OC)c2)[C@@H]1OC,0,-3,.,351*,99
O=C(/C=C/Nc1ccccc1Oc1ccccc1)c1ccco1,-2,-5,-32*,-17,87
COc1ccc(N2CC(C(=O)Nc3nc4ccc(F)cc4s3)CC2=O)c(OC)c1 (stereo not given),-4,0,-30*,17,102
C[C@H]1CN([C@@H](C)CO)S(=O)(=O)c2ccc(C3=CCCC3)cc2O[C@H]1CN(C)C,1,-3,5,.,.
COc1ccc(-n2cc(-c3ccc(OC)c(OC)c3)[nH]c2=S)cc1,.,.,7,545*,99
C[C@H](CO)N1C[C@H](C)[C@H](CN(C)Cc2ccc(C(F)(F)F)cc2)Oc2ccc(NC(=O)CCC(F)(F)F)cc2CC1=O,43,-1,0,.,.
C[C@@H]1CN([C@@H](C)CO)C(=O)c2cc(NC(=O)Nc3cccc4ccccc34)ccc2O[C@@H]1CN(C)Cc1ccc(Oc2ccccc2)cc1,-1,-3,4,.,.
O=C(Cn1cncn1)c1ccccc1Br,1,1,12,357*,100
COc1ccc(S(=O)(=O)N(C)C[C@H]2Oc3ccc(NS(=O)(=O)c4ccc(C)cc4)cc3C(=O)N([C@H](C)CO)C[C@@H]2C)cc1,.,.,-4,.,.
CCCN1[C@@H]2c3ccc(-c4cccc(F)c4)c(=O)n3C[C@@H]2[C@@H](CO)[C@@H]1C(=O)N(C)C,0,2,1,.,.
COc1cccc(S(=O)(=O)Nc2ccc3c(c2)[C@@H]2C[C@@H](CC(=O)N(C)C)O[C@H](CO)[C@@H]2O3)c1,22,-1,-1,.,.
Cc1ccc(C(=O)N/C(=C\c2cccs2)C(=O)NC2CCCCC2)cc1,1,-2,-25*,-18,94
Cc1cccc(NC(=S)Nc2cccc3ccccc23)c1,1,2,-2,-12,97
CC(C)NC(=O)N(C)C[C@@H]1Oc2cc(-c3ccncc3)ccc2S(=O)(=O)N([C@@H](C)CO)C[C@H]1C,46,0,4,.,.
C#CCOCCOCCOCCNc1nc(N2CCN(C(=O)CCCCCCCCCCNC(=O)[C@H](CCCCN)n3cc(CCO)nn3)CC2)nc(N2CCN(C(=O)CCCCCCCCCCNC(=O)[C@H](CCCCN)n3cc(CCCC(=O)O)nn3)CC2)n1,5,-1,-40*,-3,101
O=C(Nc1ccccc1)N1CC(=O)N2[C@H](C1)[C@H](c1ccc(-c3ccc(F)cc3)cc1)[C@@H]2CO,.,.,-1,.,.
N#Cc1cc([N+](=O)[O-])ccc1N1CCN(c2ccccc2O)CC1,-3,7,-24*,-13,92
C[C@@H]1CCCCO[C@H](CN(C)S(=O)(=O)c2cccs2)[C@@H](C)CN([C@@H](C)CO)C(=O)c2cc(N(C)C)ccc2O1,-2,0,-6,.,.
Cc1noc(C)c1NC(=O)Nc1ccc2c(c1)C(=O)N([C@@H](C)CO)C[C@H](C)[C@H](CN(C)S(C)(=O)=O)O2,-2,-7,2,.,.
O=C(C[C@H]1C=C[C@H](NC(=O)C2CC2)[C@@H](CO)O1)NCCCN1CCOCC1,-1,2,2,.,.
CC12c3ccccc3C(c3ccccc31)C1C(=O)N(c3ccncc3)C(=O)C12 (stereo not given),0,-4,-14,.,96
CCCC(=O)Nc1ccc2c(c1)C(=O)N(C)C[C@H](OC)[C@@H](C)CN(C(=O)c1cccnc1)[C@H](C)CO2,90*,2,1,.,.
CCOC(=O)c1ccc(CC(=O)c2oc3cc(O)ccc3c2C)o1,-1,0,-22*,21,93
CN(C)/C=C(\C=O)c1ncc(C(F)(F)F)cc1Cl,.,.,10,905*,96
SMILES,Cneo AK release,PglD DTNB,Ecoli rRNA inh,Mot1-301 SUMO,Yeast superoxide
CC(=O)N1[C@@H]2CN(CC(F)(F)F)C[C@H]1C2c1ccccc1 (stereo not given in full),.,.,-1,.,.
COc1ccc(CNC(=O)COC(=O)c2cc(-c3ccc(Cl)s3)nc3ccccc23)cc1,3,7,.,276*,101
COc1ccc(S(=O)(=O)N(C)C[C@@H]2Oc3ccc(NC(=O)Cc4cn(C)c5ccccc45)cc3CC(=O)N([C@H](C)CO)C[C@@H]2C)cc1,0,-1,-1,.,.
CCOC(=O)c1ccoc1CN1CCN(S(=O)(=O)c2ccc(C)c(C)c2)CC1,-1,-3,-20*,-7,101
O=C(COc1cccc(F)c1)N1c2ccccc2Sc2ccccc21,2,9,.,-17,93
COc1ccc(NC(=O)Nc2ccc3c(c2)C(=O)N([C@@H](C)CO)C[C@H](C)[C@H](CN(C)C(=O)Nc2ccc(OC)cc2)OCCCC[C@H](C)O3)cc1,1,12,-2,.,.
CCOC(=O)C1=C(C)N(C)C(=S)NC1c1cccc(Cl)c1Cl (stereo not given),3,0,-24*,9,79
CC1CN(CCOc2ccc(Cl)cc2Cl)CC(C)O1 (stereo not given),-4,4,.,272*,106
C=CCc1ccc(OCCCCN2CC(C)CC(C)C2)c(OC)c1 (stereo not given),4,2,-22*,60,82
C[C@@H]1CN([C@@H](C)CO)C(=O)c2cc(NC(=O)C3CC3)ccc2O[C@H]1CN(C)CC1CCCCC1,100*,-3,3,.,.
C=CCn1c(SCC(=O)c2ccc(O)c(O)c2)nnc1-c1cccc(C)c1,1,9,-27*,7,85
CC(C)C#Cc1ccc2c(c1)O[C@H](CN(C)C(=O)Cc1ccccn1)[C@H](C)CN([C@H](C)CO)S2(=O)=O,101*,-1,-2,.,.
CC(=O)N1CC(C)Sc2ccc(S(=O)(=O)NCc3ccc(F)cc3)cc21 (stereo not given),1,-6,-26*,-12,98
COC(=O)C[C@@H]1CC[C@@H]2[C@@H](COc3ccc(NC(=O)c4ccc(F)c(F)c4)cc3C(=O)N2C)O1,3,-1,-7,.,.
CNC(=O)COC(=O)c1cc(NC(=O)c2ccco2)c(OC)c(OC)c1,-7,.,.,-8,80
COCC(=O)Nc1ccc2c(c1)[C@H]1C[C@@H](CC(=O)NCc3cccnc3)O[C@@H](CO)[C@H]1O2,-2,1,1,.,.
O=C(C[C@@H]1CC[C@H]2NC[C@@H](O)COC[C@@H]2O1)NCCc1ccccc1,-1,-29,-1,.,.
COc1ccc(/C=N/NC(=O)c2cc(C(C)(C)C)[nH]n2)cc1COc1ccc(F)cc1F,1,1,-24*,-6,99
O=C(C1CC(c2ccc(F)cc2)=NO1)N1CCN(Cc2ccccc2)CC1 (stereo not given),1,5,0,318*,99
O=C(C[C@H]1C=C[C@@H](NC(=O)C2CCC2)[C@H](CO)O1)NCCCN1CCOCC1,0,-2,-2,.,.
COc1ccc(S(=O)(=O)N(C)C[C@H]2Oc3ccc(NC(=O)NC(C)C)cc3CC(=O)N([C@@H](C)CO)C[C@@H]2C)cc1,-2,-1,-1,.,.
Cc1ccc(/C=C2\SC(=S)N(NS(=O)(=O)c3ccc(C)cc3)C2=O)cc1,121*,-13,-40,-23,111
CC1CN(c2ncc(/C=N/NC(=O)c3ccccc3O)s2)CC(C)O1 (stereo not given),0,-2,-31*,-18,102
